# HCT116 PTEN-null = suppresses growth of cells with PTEN deletion; 140,000 compounds, 1.2% hits; AID 827; viability, % at 10 µM; HCT116 PTEN-null viability, CellTiter-Glo, 60 h; active compounds read low;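 active means viability at or below a set limit, 4 SD under the median of all tested compounds, cut at about 3.7% in these data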;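 further: PTEN knockout HCT116 line with beta catenin targeted HCT116 as companion control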
# HCT116 bCat-KO = beta-catenin-lacking colon tumor cell growth suppression | 140,000 compounds, 1.5% hits | HCT116 beta-catenin knockout viability, CellTiter-Glo, 60 h; active compounds read low | viability, % at 10 µM | AID 818;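 active means viability at or under a set limit, the compound median less 4 SD, cut at about 6% in these data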;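 further: 0% = Hyamine 1622 control at 20 µM and 100% = untreated cell control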
# HUVEC inhibit = blocks proliferation of human endothelial cells; HUVEC proliferation, CellTiter-Glo luminescence, 72 h; active compounds read low; viability, % at 10 µM (by protocol); 86,000 compounds, 1.1% hits; AID 648;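 active means viability at or below 30%; inactive means viability above 30%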;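 further: 100% = median luminescence of DMSO-only cell control wells on each plate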
# H69AR growth 86K = blocks growth of human H69AR lung tumor cells | H69AR lung tumor viability, ATP luminescence, 72 h; active compounds read low | viability, % at 10 µM | 85,000 compounds, 6% hits;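 active means viability at or below 40%; inactive means viability above 40%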;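 further: multidrug resistant small cell line overexpressing MRP-1 efflux transporter; 100% = mean luminescence of untreated control wells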
# Fibroblast inh = blocks proliferation of human lung fibroblasts; LL 47 human lung fibroblast viability, ATP luminescence; active compounds read low; viability, % at 10 µM; 85,000 compounds, 1.1% hits;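 active means viability at or below 50% in the single dose screen; inactive means viability above 50%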;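 further: compound exposure lasted 72 h before the ATP readout; 100% = median luminescence of untreated cell-only wells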
#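 Test system: LL 47 human lung fibroblasts / Incubation: 72 h compound exposure at 37 °C after overnight plating / Technique: luminescent ATP detection, CellTiter-Glo / Compound dosing: 0.1% DMSO in all compound wells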
# * hit, by the source's call; . = no result shown. Shown is part of a subset that was picked to be rich in hits.
SMILES,HCT116 PTEN-null,HCT116 bCat-KO,HUVEC inhibit,H69AR growth 86K,Fibroblast inh
OCCCNc1nc(-c2ccc(Cl)cc2)nnc1-c1ccccc1,87.3,91.2,.,.,.
CCn1ncc(CNC(=O)c2cccc([N+](=O)[O-])c2)c1C,102.8,102.0,.,.,.
c1ccc(-c2nc(NCC3CCCO3)c3ccccc3n2)nc1 (centres undefined),6.1,6.0*,.,.,.
COc1ccccc1C(=O)Oc1cc(N)n(S(=O)(=O)c2ccc(C)cc2)n1,105.2,95.5,.,.,.
O=S(=O)(/C(=C/c1ccc(C(F)(F)F)cc1)c1nc2ccccc2[nH]1)c1ccccc1,1.6*,1.5*,.,.,.
COc1ccc(-n2ncc3c(N4CCN(c5cc(C)ccc5C)CC4)ncnc32)cc1,67.3,62.1,67.2,64.2,89.0
Cc1cccc(OCCC(=O)NCC(c2ccco2)N2CCCCC2)c1 (centres undefined),88.6,85.9,.,.,.
CCOc1ccc2nc(Cl)c(C3CC(c4ccccc4)=NN3C(=O)c3ccco3)cc2c1 (centres undefined),105.5,95.3,.,.,.
COc1ccc(S(=O)(=O)NCC(=O)N(CC(=O)NCC2CCCO2)c2cc(C)ccc2C)cc1 (centres undefined),120.1,103.9,104.7,36.7*,95.3
Cc1ccc(-c2nn(C)c(=O)c3ccccc23)cc1CNC(=O)CN1CCOCC1,91.2,93.1,101.1,64.1,93.8
CCCCS/C(=C(/C#N)C(N)=O)c1cc2c([nH]1)CCCC2,23.3,19.7,68.9,5.2*,66.6
N/C(=N\OC(=O)c1ccc(Cl)cc1)c1nonc1N,101.5,94.4,.,.,.
CC1(C)Cc2c(c(N3CCOCC3)nc3sc4c(NCc5ccccc5)nnnc4c23)CS1,3.2*,6.7,24.4*,2.0*,17.6*
Oc1cccc(Nc2nc(NCC3CCCO3)c3ccccc3n2)c1 (centres undefined),3.4*,1.9*,85.2,104.2,89.9
O=C(Nc1ccc2nc(-c3cccnc3)[nH]c2c1)C1CCCCC1,93.7,96.0,74.6,25.3*,103.1
NC(=O)c1cc(-c2ccccc2)nc(N2CCOCC2)n1,66.7,69.4,56.6,64.4,70.6
COC(=O)c1[nH]c2c(c1C)C(=O)CC(c1cc(OC)ccc1OC)C2 (centres undefined),36.4,36.0,49.5,21.8*,52.4
CC1CCCC(C)N1C(=O)CSc1nnc(-c2c[nH]c3ccccc23)o1 (centres undefined),84.1,75.8,79.6,83.1,89.2
Cc1c(C(=O)OCc2ccccc2)[nH]c2c1C(=O)CC(c1ccco1)C2 (centres undefined),16.1,14.7,22.1*,25.6*,27.3*
NC(=O)CN1CCOCCOCCN(CC(N)=O)CCOCCOCC1,94.4,94.4,97.6,91.6,105.0
CCOc1cccc2sc(NC(=O)c3ccc(Br)s3)nc12,58.8,58.5,86.1,29.8*,96.6
COc1ccc(S(=O)(=O)CCC(=O)Nc2ccc(OC)cc2OC)cc1,91.8,92.1,94.0,84.1,97.3
Cc1c(C(=O)NNC(=S)Nc2cccc(Cl)c2)nnn1-c1ccccc1,96.7,101.3,.,.,.
COc1ccc(Cl)cc1C(=O)NCCN(C)C,100.6,100.5,93.6,93.0,98.5
C/C(=N\NC(=O)C(C)Oc1ccc([N+](=O)[O-])cc1)c1ccccn1 (centres undefined),6.4,4.6*,.,.,.
SMILES,HCT116 PTEN-null,HCT116 bCat-KO,HUVEC inhibit,H69AR growth 86K,Fibroblast inh
Cc1ccnc(NC(=O)CCCOc2cc(=O)n(C)c3ccccc23)c1,2.9*,5.4*,.,.,.
Cc1cc(C=O)c(C)n1-c1ccc(Oc2ccc([N+](=O)[O-])cn2)cc1,65.6,73.2,.,.,.
COC(=O)[C@@H](NC(=O)Nc1cccc(Br)c1)C(C)C,97.7,95.4,.,.,.
CCOc1ccc(CCNC(=O)c2cc3sccc3n2C)cc1OCC,66.9,65.9,.,.,.
O=c1cc(-c2c(F)c(F)c(F)c(F)c2F)oc2c(F)c(F)c(F)c(F)c12,1.5*,1.6*,1.6*,1.0*,17.2*
COc1ccccc1C(=O)Nc1ccc(S(=O)(=O)N2CCc3ccccc32)cc1,79.4,82.8,107.1,95.5,107.2
Cc1ccc(C(=O)N/C(=C/c2ccco2)C(=O)OCN2C(=O)c3ccccc3C2=O)cc1,92.4,90.6,.,.,.
